Assay results as given in ChEMBL document CHEMBL1141679, “Design, synthesis, biochemical, and biological evaluation of nitrogen-containing trifluoro structural modifications of combretastatin A-4” (Bioorg Med Chem Lett, 2008).
pIC50: −log10 of the molar value. ≈ marks a conversion by molar mass, not a printed value.

Legend:
NCI-H460 = experiment: Cytotoxicity against human NCI-H460 cells after 48 hrs by SRB assay; type: functional; conditions: NCI-H460, 48 h
Summary of the method: (§1)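 Cells were seeded in culture medium with 5% fetal bovine serum and incubated 24 h, then serial dilutions of compound were added. After 48 h, cells were fixed with trichloroacetic acid and stained with sulforhodamine B, and optical density was read on a plate reader. GI50 is the concentration giving a 50% reduction in net protein increase, calculated from optical density.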

DU-145 = experiment: Cytotoxicity against human DU145 cells after 48 hrs by SRB assay; type: functional; conditions: DU-145, 48 h; summary of the method: as §1
[1] = Inhibition of calf brain tubulin polymerization; design: species or system Bos taurus
Summary of the method: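 Tubulin was purified from calf brain. Assembly was followed by turbidity at 350 nm. IC50 was obtained by nonlinear regression of the data.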

Row | pIC50 [1] | SMILES | GI50 (NCI-H460) [µg/mL] | GI50 (DU-145) [µg/mL]
1 | 5.35 | COc1ccc(/C=C\c2cc(F)c(F)c(F)c2)cc1O | 0.2 (≈ 0.714 µM) | 0.04 (≈ 0.143 µM)
2 |  | COc1ccc(/C=C/c2cc(F)c(F)c(F)c2)c(N)c1 | > 5 | > 5
3 |  | COc1ccc(/C=C\c2cc(F)c(F)c(F)c2)c(N)c1 | > 5 | 4.3 (≈ 15.4 µM)
4 |  | COc1ccc(/C=C\c2cc(F)c(F)c(F)c2)c([N+](=O)[O-])c1 | > 5 | > 5
5 | < 4.40 | COc1ccc(/C=C\c2cc(F)c(F)c(F)c2)cc1[N+](=O)[O-] | > 5 | > 5
6 |  | COc1ccc(/C=C/c2cc(F)c(F)c(F)c2)c([N+](=O)[O-])c1 | > 5 | > 5
7 | < 4.40 | COc1ccc(/C=C/c2cc(F)c(F)c(F)c2)cc1[N+](=O)[O-] | > 5 | > 5
8 | < 4.40 | COc1ccc(/C=C/c2cc(F)c(F)c(F)c2)cc1N | > 5 | > 5
9 | 5.54 | COc1ccc(/C=C\c2cc(F)c(F)c(F)c2)cc1N | 0.11 (≈ 0.394 µM) | 0.072 (≈ 0.258 µM)
10 |  | COc1ccc(/C=C\c2cc(OC)c(OC)c(OC)c2)cc1O [COMBRETASTATIN A4] | 0.0006 (≈ 0.0019 µM) | 0.0008 (≈ 0.00253 µM)

Row | SMILES | pIC50 [1] | GI50 (NCI-H460) [µg/mL] | GI50 (DU-145) [µg/mL]
11 | COc1ccc(/C=C\c2cc(OC)c(OC)c(OC)c2)c(N)c1 | 5.85 | 0.0012 (≈ 0.00381 µM) | 0.0016 (≈ 0.00507 µM)
12 | COc1ccc(/C=C\c2cc(OC)c(OC)c(OC)c2)cc1N | 5.59 | 0.00068 (≈ 0.00216 µM) | 0.00096 (≈ 0.00304 µM)
